Measurements from publication PMC11626171 (Proceedings of the National Academy of Sciences of the …, 2024).

Experiments:
[1] = test system: low-social male rhesus monkeys; assay: Face recognition memory, visual paired comparison task; format: in vivo, rhesus macaques (Macaca mulatta)
In short: (§1)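 Young adult males trained to breathe via mask-attached nebulizer until 2 min 40 s cumulative breathing. Dosed 0, 25 or 50 IU AVP per 1 mL in 0.4% 4-chlorobutanol/0.9% NaCl vehicle (vehicle as placebo), modified Latin square order, blinded, ≥1-week washout, 0900 dosing. Unique stimulus sets per dose on monitor. Looks +1 each; ln(novel/familiar) analysed by repeated-measures REML mixed model.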

[2] = test system: low-social male rhesus monkeys; assay: Object recognition memory, visual paired comparison task; format: in vivo, rhesus macaques (Macaca mulatta); details: nebulized AVP (25 and 50 IU pooled) vs placebo, within-subjects, N = 8, testing began 30 min after nebulization
In short: as §1

[3] = test system: low-social male rhesus monkeys; format: in vivo, rhesus macaques (Macaca mulatta); details: N = 8
In short: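 Low-social males habituated and given refresher mask training; next day nebulized at 0900 with 0, 25 or 50 IU per 1 mL (diluent placebo), order by modified Latin square, one-week washout. From 30 min post-dose, viewed on a monitor 61 cm from the cage videos of an unfamiliar adult male showing affiliative or aggressive behavior, interspersed with neutral nonsocial bouts, with a unique stimulus set per dose.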

[4] = Pharmacokinetics of nebulized AVP: cisternal CSF AVP levels; format: in vivo, rhesus macaques (Macaca mulatta); details: N = 4, ELISA
In short: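 Same blinded nebulization at 0900. Sedation with dexmedetomidine (0.015 to 0.075 mg/kg) plus ketamine (5 to 30 mg/kg) at 20 min. Paired cisternal CSF and femoral venous blood sampled at two timepoints per session (30/90 or 60/120 min). Blood-contaminated CSF excluded. Unextracted CSF run by enzyme immunoassay in duplicate. Values given as ratio to matched placebo timepoint, log-transformed, REML mixed model.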

[5] = test system: children with ASD; details: 4-wk intranasal AVP treatment, pilot clinical trial; cited from earlier work
[6] = Pharmacokinetics of nebulized AVP: plasma AVP levels; format: in vivo, rhesus macaques (Macaca mulatta); details: N = 4, ELISA
In short: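 Nebulized through a face mask for 2 min 40 s of cumulative breathing at 0900 (0, 25 or 50 IU per 1 mL; diluent vehicle as placebo). Sedated with dexmedetomidine/ketamine 20 min later. Femoral blood sampled at two of 30/60/90/120 min, on EDTA, spun 1600×g 4 °C 15 min. Plasma extracted, nitrogen-dried, reconstituted, enzyme immunoassay in duplicate, expressed as ratio to the matched placebo timepoint. Washout ≥1 week.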

[7] = test system: people with ASD; details: multisite clinical trial; cited from earlier work
[8] = nebulized AVP (25 and 50 IU pooled) vs placebo, within-subjects
[9] = nebulized 25 or 50 IU AVP, 30, 60, 90, 120 min postnebulization

Molecule: NC(=O)CC[C@@H]1NC(=O)[C@H](Cc2ccccc2)NC(=O)[C@H](Cc2ccc(O)cc2)NC(=O)[C@@H](N)CSSC[C@@H](C(=O)N2CCC[C@H]2C(=O)N[C@@H](CCCN=C(N)N)C(=O)NCC(N)=O)NC(=O)[C@H](CC(N)=O)NC1=O [AVP, [ARG8]-vasopressin]
- face recognition memory (ratio of looks to novel versus familiar faces) ([1]; nebulized AVP (25 and 50 IU pooled) vs placebo, within-subjects, N = 8, testing began 30 min after nebulization): rescued
- recognition memory findings, 25 IU vs 50 IU AVP dose ([1]; nebulized AVP, faces and objects, N = 8): did not differ between the 25 and 50 IU AVP doses
- object recognition memory (ratio of looks to novel versus familiar objects) [2]: did not differ between treatment conditions
- affiliative response rate to conspecific aggressive cues [3, 8]: no treatment-related difference
- affiliative responses to conspecific affiliative communication cues [3, 8]: reciprocated affiliative communication cues with species-typical affiliative responses
- aggressive responses to conspecific aggressive or affiliative overtures [3, 8]: did not increase
- affiliative response findings, 25 IU vs 50 IU AVP dose ([3]; nebulized AVP): did not differ between the 25 and 50 IU AVP doses
- aggressive response findings, 25 IU vs 50 IU AVP dose ([3]; nebulized AVP): did not differ between the 25 and 50 IU AVP doses
- cisternal CSF AVP levels following AVP nebulization relative to placebo, time course [4, 9]: progressive linear increase
- CSF AVP level effect, 50 IU vs 25 IU dose ([4]; nebulized AVP): consistently stronger in the 50 IU AVP dose compared to the 25 IU AVP dose
- social abilities in children with ASD [5]: improves empathic accuracy, facial emotion recognition, and social abilities
- plasma AVP levels following AVP nebulization relative to placebo, time course [6, 9]: quadratic rise and fall
- plasma AVP level effect, 50 IU vs 25 IU dose ([6]; nebulized AVP): consistently stronger in the 50 IU AVP dose compared to the 25 IU dose

Molecule: oxytocin [OXT]
- core behavioral symptoms in people with ASD [7]: neither balovaptan [an AVPR1A antagonist ([49])], nor OXT ([50]), improve core behavioral symptoms

Molecule: CN1Cc2cc(Cl)ccc2-n2c(nnc2[C@H]2CC[C@H](Oc3ccccn3)CC2)C1 [balovaptan]
- core behavioral symptoms in people with ASD [7]: neither balovaptan [an AVPR1A antagonist ([49])], nor OXT ([50]), improve core behavioral symptoms
